Data on 17 molecules can be found in paper PMC3818380 (Archives of biochemistry and biophysics, 2013).

The target in this experiment is interphotoreceptor retinoid-binding protein (IRBP) (Bos taurus, UniProt P12661). Kind of experiment: Surface plasmon resonance. More on the design: species or system bovine. The following applies: for Stoichiometry (No. of sites): SPR, 25°C, n=3, ligand:IRBP binding stoichiometry; for kon: pH 7.4, read-out: ka, association rate constant; for koff: pH 7.4, read-out: kd, dissociation rate constant. A digest of the protocol:
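IRBP purified by chromatography from dark-adapted bovine retinas and amine-coupled at 10 µg/mL in 10 mM sodium acetate pH 4.5 to 10–12 kRU, with an unmodified reference channel. Running buffer 10 mM PBS pH 7.4, 0.01% Tween-20, 3% DMSO; for fatty acids, HEPES pH 7.4, 0.01% Tween-20, 3% ethanol. Seven two-fold FastStep injections, typically 0.01–15 µM, in triplicate at 25°C. Data double-referenced and globally fitted.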
(In general: In SPR one partner is held on a chip, and binding of the other changes the refractive index at the surface.)

Chain of interphotoreceptor retinoid-binding protein (IRBP) (P12661 23-1286): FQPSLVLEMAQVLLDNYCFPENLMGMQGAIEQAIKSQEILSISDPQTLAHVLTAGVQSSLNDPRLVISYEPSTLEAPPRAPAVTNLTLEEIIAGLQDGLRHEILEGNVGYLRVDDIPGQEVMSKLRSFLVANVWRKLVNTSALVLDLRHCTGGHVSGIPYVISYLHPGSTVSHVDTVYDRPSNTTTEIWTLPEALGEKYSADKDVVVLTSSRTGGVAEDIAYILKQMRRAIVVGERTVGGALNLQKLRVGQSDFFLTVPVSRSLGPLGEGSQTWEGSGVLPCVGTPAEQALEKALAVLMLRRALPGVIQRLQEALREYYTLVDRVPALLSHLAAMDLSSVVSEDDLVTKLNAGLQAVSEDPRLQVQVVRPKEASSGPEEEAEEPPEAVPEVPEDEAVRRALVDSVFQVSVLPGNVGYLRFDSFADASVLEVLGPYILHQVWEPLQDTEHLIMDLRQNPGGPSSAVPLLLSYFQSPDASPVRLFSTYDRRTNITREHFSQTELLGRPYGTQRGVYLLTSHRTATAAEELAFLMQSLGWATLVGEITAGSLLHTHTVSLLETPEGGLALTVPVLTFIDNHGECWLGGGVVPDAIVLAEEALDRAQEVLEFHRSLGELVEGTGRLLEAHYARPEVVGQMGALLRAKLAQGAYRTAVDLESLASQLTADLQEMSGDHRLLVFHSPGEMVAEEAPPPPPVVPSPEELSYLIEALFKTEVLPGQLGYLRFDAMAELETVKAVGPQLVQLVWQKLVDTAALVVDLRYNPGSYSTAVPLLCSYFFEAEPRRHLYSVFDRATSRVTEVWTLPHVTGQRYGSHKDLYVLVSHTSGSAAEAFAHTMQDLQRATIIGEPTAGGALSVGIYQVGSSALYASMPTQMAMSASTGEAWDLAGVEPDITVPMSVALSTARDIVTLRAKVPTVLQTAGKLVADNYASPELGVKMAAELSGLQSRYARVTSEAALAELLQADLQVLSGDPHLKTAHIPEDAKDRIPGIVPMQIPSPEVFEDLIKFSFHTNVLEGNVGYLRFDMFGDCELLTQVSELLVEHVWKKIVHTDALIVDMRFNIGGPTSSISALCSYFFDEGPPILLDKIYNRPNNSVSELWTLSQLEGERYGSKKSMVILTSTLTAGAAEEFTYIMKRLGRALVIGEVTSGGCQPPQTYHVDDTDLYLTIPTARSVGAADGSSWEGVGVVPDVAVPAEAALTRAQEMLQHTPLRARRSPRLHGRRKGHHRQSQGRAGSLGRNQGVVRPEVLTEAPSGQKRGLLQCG

As for `CC1=C(/C=C/C(C)=C/C=C/C(C)=C/C=O)C(C)(C)CCC1` [11-cis-retinal], the “Stoichiometry (No. of sites)” value was 3.1.
Usually Kd stands for the equilibrium constant for the complex coming apart. Read a high Kd as a looser complex. Consider `CCCCCCCCCCCCCCCCCCCC(=O)O` [Arachidic acid], for which the Kd turned out to be 10.2 ± 0.7 µM, the “Stoichiometry (No. of sites)” value is on record as 3.7, the kon was determined as 280000 ± 1e+09 M⁻¹ s⁻¹ and the koff was determined as 2.8 ± 0.1 s⁻¹.
For `CCCCC/C=C\C/C=C\C/C=C\C/C=C\CCCC(=O)O` [Arachidonic acid] the same measures were 10 ± 0.1 µM, 3.8, 24000 ± 3e+07 M⁻¹ s⁻¹ and 0.24 ± 0.3 s⁻¹.
For `CC1=C(/C=C/C(C)=C/C=C/C(C)=C/C=C/C=C(C)/C=C/C=C(C)/C=C/C2=C(C)C(=O)[C@@H](O)CC2(C)C)C(C)(C)C[C@H](O)C1=O` [Astaxanthin], the dissociation constant (Kd) worked out at 1.64 ± 0.06 µM, the “Stoichiometry (No. of sites)” value is 3.4, the kon came to 26800 ± 9e+07 M⁻¹ s⁻¹ and the koff was found to be 0.04 ± 0.5 s⁻¹.
Turning to `CC/C=C\C/C=C\C/C=C\C/C=C\C/C=C\C/C=C\CCC(=O)O` [Docosahexaenoic acid (DHA), Docosahexaenoic acid], binding was put at a Kd of 10 ± 0.1 µM, the “Stoichiometry (No. of sites)” value worked out at 3.4, the kon was 20000 ± 2e+07 M⁻¹ s⁻¹ and the koff came out at 0.2 ± 0.2 s⁻¹.
Regarding `CC/C=C\C/C=C\C/C=C\C/C=C\C/C=C\CCCC(=O)O` [Eicosapentaenoic acid (EPA), Eicosapentaenoic acid], binding was put at a Kd of 9.4 ± 0.7 µM, the “Stoichiometry (No. of sites)” value is listed as 3.4, the kon worked out at 30000 ± 2e+07 M⁻¹ s⁻¹ and the koff came out at 0.28 ± 0.4 s⁻¹.
For `CCCCC/C=C\C/C=C\CCCCCCCC(=O)O` [Linoleic acid] the same measures were 11 ± 0.2 µM, 3.7, 23000 ± 4e+07 M⁻¹ s⁻¹ and 0.26 ± 0.4 s⁻¹.
Turning to `CC1=C[C@H](O)CC(C)(C)[C@H]1/C=C/C(C)=C/C=C/C(C)=C/C=C/C=C(C)/C=C/C=C(C)/C=C/C1=C(C)C[C@@H](O)CC1(C)C` [Lutein], the equilibrium dissociation constant (Kd) amounted to 1.06 ± 0.2 µM, the “Stoichiometry (No. of sites)” value came to 3.4, the kon amounted to 49000 ± 9e+07 M⁻¹ s⁻¹ and the koff turned out to be 0.05 ± 0.4 s⁻¹.
With `CCCCCCCC/C=C\CCCCCCCC(=O)O` [Oleic acid], binding was characterised by a dissociation constant (Kd) of 7.3 ± 0.7 µM, the “Stoichiometry (No. of sites)” value is on record as 3.6, the kon amounted to 150000 ± 2e+09 M⁻¹ s⁻¹ and the koff is 1.1 ± 0.3 s⁻¹.
With `CCCCCCCCCCCCCCCC(=O)O` [Palmitic acid], the Kd was 11.1 ± 0.7 µM, the “Stoichiometry (No. of sites)” value is 3.7, the kon amounted to 360000 ± 2e+09 M⁻¹ s⁻¹ and the koff was found to be 0.4 ± 0.1 s⁻¹.
Taken in the same sequence, the figures for `CCCCCCCCCCCCCCCCCC(=O)O` [Stearic acid] were 7.03 ± 0.1 µM, 3.7, 32000 ± 4e+07 M⁻¹ s⁻¹ and 0.23 ± 0.6 s⁻¹.
Taken in the same sequence, the figures for `CC1=C(/C=C/C(C)=C/C=C/C(C)=C/C=C/C=C(C)/C=C/C=C(C)/C=C/C2=C(C)C[C@@H](O)CC2(C)C)C(C)(C)C[C@H](O)C1` [Zeaxanthin] were 1.64 ± 0.5 µM, 3.3, 33000 ± 1e+07 M⁻¹ s⁻¹ and 0.05 ± 0.5 s⁻¹.
For `CC1=C(/C=C/C(C)=C/C=C/C(C)=C/C(=O)O)C(C)(C)CCC1` [all -trans -retinoic acid] the same measures were 3.5 ± 0.1 µM, 3.4, 40000 ± 1e+07 M⁻¹ s⁻¹ and 0.14 ± 0.2 s⁻¹.
For the molecule `CC1=C(/C=C/C(C)=C/C=C/C(C)=C/C=O)C(C)(C)CCC1` [all-trans-retinal], the “Stoichiometry (No. of sites)” value was 3.2.
On the same count and under the same terms, to `CC1=C(/C=C/C(C)=C/C=C/C(C)=C/CO)C(C)(C)CCC1` [all-trans-retinol] belongs 3.5.
Turning to `CC1=C(/C=C/C(C)=C/C=C/C(C)=C/C=C/C=C(C)/C=C/C=C(C)/C=C/C2=C(C)CCCC2(C)C)C(C)(C)CCC1` [β-carotene], the equilibrium dissociation constant (Kd) is 0.92 ± 0.1 µM, the “Stoichiometry (No. of sites)” value is listed as 3.1, the kon came to 122000 ± 2e+09 M⁻¹ s⁻¹ and the koff is 0.11 ± 0.8 s⁻¹.
As to meso-zeaxanthin, the “Stoichiometry (No. of sites)” value was 3.2.
